Measured values as given in the M2OR odorant receptor database.

Tests used:
Settings in all cases: stereoisomer not certain
OR6C65 (Homo sapiens) = molecular target: T1, OR6C65 (Homo sapiens) (UniProt A6NJZ3)
T1 sequence (whole entry): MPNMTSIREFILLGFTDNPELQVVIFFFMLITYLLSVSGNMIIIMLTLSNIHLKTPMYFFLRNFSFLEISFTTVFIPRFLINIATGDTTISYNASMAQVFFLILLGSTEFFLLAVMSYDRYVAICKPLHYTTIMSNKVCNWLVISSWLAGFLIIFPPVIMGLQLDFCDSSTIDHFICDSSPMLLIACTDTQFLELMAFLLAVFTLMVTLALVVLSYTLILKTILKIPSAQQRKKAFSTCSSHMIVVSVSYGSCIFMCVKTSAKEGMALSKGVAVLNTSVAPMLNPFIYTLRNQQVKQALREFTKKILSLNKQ
In short: (§1)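 Values were gathered from published papers (main text and supplementary material), with extra details requested from the original authors when needed, and checked for typos and inconsistencies. Each receptor–molecule pair is called responsive (active) if the original authors judged the measured signal statistically different from baseline, and non-responsive (inactive) otherwise. Assay methods varied by source, often transient mammalian cell-line luciferase assays. Recorded details include cell line, G-protein, co-transfected protein and tags.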

OR6C68 (Homo sapiens) = molecular target: T2, OR6C68 (Homo sapiens) (UniProt A6NDL8)
T2 sequence (whole entry): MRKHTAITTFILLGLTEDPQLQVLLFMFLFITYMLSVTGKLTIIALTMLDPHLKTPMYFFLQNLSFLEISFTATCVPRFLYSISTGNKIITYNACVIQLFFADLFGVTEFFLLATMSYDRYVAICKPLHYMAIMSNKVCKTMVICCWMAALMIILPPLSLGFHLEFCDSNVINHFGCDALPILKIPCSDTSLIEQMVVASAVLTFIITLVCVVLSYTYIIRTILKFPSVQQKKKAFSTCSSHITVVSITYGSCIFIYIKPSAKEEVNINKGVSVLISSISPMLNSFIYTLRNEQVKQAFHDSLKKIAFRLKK
In short: as §1

OR6C70 (Homo sapiens) = molecular target: T3, OR6C70 (Homo sapiens) (UniProt A6NIJ9)
T3 sequence (whole entry): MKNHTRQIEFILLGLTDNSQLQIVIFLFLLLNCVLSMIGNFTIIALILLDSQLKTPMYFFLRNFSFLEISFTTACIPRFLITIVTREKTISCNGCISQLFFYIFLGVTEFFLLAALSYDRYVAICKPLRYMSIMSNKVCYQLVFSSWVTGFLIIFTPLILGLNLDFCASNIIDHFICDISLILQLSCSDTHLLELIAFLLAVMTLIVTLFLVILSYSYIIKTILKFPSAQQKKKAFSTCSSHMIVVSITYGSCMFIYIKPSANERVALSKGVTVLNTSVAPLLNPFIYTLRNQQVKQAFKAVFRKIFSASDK
In short: as §1

OR6C74 (Homo sapiens) = molecular target: T4, OR6C74 (Homo sapiens) (UniProt A6NCV1)
T4 sequence (whole entry): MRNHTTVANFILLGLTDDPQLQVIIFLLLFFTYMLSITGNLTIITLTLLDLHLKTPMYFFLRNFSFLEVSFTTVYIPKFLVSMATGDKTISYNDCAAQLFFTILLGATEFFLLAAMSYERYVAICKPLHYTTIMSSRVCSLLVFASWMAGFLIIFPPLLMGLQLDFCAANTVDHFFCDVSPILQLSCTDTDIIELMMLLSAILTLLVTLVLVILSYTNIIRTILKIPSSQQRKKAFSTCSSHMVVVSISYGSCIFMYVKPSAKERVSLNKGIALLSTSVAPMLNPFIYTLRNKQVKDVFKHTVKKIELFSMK
In short: as §1

OR6C75 (Homo sapiens) = molecular target: T5, OR6C75 (Homo sapiens) (UniProt A6NL08)
T5 sequence (whole entry): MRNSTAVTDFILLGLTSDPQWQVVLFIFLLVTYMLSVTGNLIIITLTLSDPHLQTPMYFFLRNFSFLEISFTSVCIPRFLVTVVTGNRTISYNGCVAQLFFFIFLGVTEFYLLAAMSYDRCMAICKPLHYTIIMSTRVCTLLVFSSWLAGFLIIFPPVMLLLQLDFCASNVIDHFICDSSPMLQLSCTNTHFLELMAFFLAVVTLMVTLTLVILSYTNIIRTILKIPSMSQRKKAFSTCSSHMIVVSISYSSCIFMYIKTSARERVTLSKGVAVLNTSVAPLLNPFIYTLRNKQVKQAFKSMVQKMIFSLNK
In short: as §1

OR6C76 (Homo sapiens) = molecular target: T6, OR6C76 (Homo sapiens) (UniProt A6NM76)
T6 sequence (whole entry): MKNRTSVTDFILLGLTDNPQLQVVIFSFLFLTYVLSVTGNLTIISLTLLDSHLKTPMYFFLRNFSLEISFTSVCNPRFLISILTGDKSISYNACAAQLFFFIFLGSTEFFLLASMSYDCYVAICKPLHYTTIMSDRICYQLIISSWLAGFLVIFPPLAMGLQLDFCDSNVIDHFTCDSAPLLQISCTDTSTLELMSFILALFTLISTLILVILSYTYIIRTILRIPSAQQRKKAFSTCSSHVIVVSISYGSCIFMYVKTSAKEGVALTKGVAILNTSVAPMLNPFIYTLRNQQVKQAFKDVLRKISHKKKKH
In short: as §1

OR6F1 (Homo sapiens) = molecular target: T7, OR6F1 (Homo sapiens) (UniProt Q8NGZ6)
T7 sequence (whole entry): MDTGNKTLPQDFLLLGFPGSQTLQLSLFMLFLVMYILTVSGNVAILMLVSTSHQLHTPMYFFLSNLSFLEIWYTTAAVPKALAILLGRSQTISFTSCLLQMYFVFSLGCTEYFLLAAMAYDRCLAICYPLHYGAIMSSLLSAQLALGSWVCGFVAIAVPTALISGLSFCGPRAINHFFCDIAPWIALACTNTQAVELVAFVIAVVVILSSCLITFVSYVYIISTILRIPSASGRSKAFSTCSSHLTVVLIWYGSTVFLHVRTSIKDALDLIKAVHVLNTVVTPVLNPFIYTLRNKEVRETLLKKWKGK
In short: as §1

OR6J1 (Homo sapiens) = molecular target: T8, OR6J1 (Homo sapiens) (UniProt Q8NGC5)
T8 sequence (whole entry): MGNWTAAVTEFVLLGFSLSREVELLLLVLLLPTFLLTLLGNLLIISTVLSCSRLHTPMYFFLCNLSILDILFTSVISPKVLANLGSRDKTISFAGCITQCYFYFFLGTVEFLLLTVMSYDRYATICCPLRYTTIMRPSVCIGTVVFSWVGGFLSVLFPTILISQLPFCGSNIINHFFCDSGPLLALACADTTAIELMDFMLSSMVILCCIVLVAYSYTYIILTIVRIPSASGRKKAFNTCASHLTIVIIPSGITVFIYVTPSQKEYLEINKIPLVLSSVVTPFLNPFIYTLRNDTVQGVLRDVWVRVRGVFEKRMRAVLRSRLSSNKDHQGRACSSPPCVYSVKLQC
In short: as §1

OR6K2 (Homo sapiens) = molecular target: T9, OR6K2 (Homo sapiens) (UniProt Q8NGY2)
T9 sequence (whole entry): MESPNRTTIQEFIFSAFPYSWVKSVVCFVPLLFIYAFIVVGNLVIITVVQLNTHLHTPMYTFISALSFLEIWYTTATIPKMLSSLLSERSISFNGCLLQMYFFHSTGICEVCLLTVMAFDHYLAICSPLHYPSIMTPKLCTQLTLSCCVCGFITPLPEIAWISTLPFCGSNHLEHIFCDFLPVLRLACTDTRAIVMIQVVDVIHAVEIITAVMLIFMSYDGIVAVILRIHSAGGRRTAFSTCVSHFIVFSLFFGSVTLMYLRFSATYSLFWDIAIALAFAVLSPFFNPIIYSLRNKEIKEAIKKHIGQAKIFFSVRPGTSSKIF
In short: as §1

OR6K3 (Homo sapiens) = molecular target: T10, OR6K3 (Homo sapiens) (UniProt Q8NGY3)
T10 sequence (whole entry): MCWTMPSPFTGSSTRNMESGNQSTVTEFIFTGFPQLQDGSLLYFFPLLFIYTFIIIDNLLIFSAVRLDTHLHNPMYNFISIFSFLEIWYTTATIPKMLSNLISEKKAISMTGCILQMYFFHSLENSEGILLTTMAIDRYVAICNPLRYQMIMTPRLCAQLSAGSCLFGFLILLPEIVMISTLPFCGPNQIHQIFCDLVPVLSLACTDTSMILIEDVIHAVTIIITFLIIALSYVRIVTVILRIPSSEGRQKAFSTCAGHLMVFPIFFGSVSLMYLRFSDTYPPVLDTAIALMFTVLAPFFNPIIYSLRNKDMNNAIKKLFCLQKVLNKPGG
In short: as §1

OR6K6 (Homo sapiens) = molecular target: T11, OR6K6 (Homo sapiens) (UniProt Q8NGW6)
T11 sequence (whole entry): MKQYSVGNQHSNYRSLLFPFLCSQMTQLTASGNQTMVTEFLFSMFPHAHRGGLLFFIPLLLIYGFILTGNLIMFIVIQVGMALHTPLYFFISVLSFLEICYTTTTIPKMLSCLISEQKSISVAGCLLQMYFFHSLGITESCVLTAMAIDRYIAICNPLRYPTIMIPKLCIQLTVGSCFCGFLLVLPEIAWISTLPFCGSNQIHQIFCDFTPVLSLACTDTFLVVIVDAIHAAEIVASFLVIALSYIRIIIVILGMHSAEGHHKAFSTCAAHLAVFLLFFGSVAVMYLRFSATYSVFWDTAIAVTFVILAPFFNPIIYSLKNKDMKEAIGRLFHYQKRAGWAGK
In short: as §1

OR6M1 (Homo sapiens) = molecular target: T12, OR6M1 (Homo sapiens) (UniProt Q8NGM8)
T12 sequence (whole entry): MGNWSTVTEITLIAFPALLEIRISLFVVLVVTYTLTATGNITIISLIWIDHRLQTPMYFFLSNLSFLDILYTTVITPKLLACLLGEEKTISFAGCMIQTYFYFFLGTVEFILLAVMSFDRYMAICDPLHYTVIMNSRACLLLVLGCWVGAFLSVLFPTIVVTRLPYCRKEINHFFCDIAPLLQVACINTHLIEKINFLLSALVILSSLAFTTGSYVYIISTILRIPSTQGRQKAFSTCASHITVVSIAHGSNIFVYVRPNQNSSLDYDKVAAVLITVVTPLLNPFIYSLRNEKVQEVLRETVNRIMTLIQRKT
In short: as §1

OR6N1 (Homo sapiens) = molecular target: T13, OR6N1 (Homo sapiens) (UniProt Q8NGY5)
T13 sequence (whole entry): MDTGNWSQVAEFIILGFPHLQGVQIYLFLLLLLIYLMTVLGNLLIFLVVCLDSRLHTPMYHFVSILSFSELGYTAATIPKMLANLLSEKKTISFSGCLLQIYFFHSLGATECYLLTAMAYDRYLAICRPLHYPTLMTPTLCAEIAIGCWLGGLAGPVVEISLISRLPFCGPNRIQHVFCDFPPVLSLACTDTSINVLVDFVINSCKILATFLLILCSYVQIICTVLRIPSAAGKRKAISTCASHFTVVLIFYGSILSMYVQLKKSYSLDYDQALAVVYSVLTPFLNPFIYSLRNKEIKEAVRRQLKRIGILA
In short: as §1

OR6N2 (Homo sapiens) = molecular target: T14, OR6N2 (Homo sapiens) (UniProt Q8NGY6)
T14 sequence (whole entry): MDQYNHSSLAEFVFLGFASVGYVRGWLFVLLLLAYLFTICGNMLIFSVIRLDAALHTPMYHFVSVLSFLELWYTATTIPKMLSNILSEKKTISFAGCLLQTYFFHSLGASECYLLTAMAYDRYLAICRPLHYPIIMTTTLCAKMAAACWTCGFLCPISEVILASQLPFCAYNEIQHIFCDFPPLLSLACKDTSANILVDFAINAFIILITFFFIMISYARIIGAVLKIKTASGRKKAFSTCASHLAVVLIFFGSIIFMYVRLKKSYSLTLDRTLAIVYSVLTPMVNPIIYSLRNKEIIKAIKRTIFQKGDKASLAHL
In short: as §1

OR6P1 (Homo sapiens) = molecular target: T15, OR6P1 (Homo sapiens) (UniProt Q8NGX9)
T15 sequence (whole entry): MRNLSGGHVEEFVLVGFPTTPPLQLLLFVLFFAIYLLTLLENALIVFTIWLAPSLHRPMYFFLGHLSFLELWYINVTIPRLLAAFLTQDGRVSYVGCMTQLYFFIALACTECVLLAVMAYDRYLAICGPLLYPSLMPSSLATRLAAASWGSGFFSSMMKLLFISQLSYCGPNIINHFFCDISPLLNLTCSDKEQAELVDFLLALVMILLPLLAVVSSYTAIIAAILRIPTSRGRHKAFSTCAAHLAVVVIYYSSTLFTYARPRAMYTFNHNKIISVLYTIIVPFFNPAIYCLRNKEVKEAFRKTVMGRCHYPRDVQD
In short: as §1

OR6Q1 (Homo sapiens) = molecular target: T16, OR6Q1 (Homo sapiens) (UniProt Q8NGQ2)
T16 sequence (whole entry): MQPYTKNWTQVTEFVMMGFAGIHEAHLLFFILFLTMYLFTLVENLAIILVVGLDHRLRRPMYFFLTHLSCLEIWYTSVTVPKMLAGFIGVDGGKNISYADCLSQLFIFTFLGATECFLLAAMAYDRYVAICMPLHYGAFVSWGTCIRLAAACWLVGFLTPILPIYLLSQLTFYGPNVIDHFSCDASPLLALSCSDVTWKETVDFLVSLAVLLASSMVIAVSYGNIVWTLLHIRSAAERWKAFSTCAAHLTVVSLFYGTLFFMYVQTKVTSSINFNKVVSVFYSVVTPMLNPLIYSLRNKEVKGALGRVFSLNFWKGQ
In short: as §1

Measured: odorant receptor agonist call

CC(CO)CS (configuration not stated)
inactive: all assays above

CCCCCC(S)C(C)CO (configuration not stated)
inactive: all assays above
